From ChEMBL document CHEMBL1123964, “Potent, long-acting luteinizing hormone-releasing hormone antagonists containing new synthetic amino acids: N,N'-dialkyl-D-homoarginines” (J Med Chem, 1988)
Square brackets hold non-standard residues; d marks the D form. Peptide text beside a SMILES is read from it. d(hArg(Et2)) = CCN=C(NCC)NCCCC[C@@H](N)C(=O)O; dPhe(4-Cl) = N[C@H](Cc1ccc(Cl)cc1)C(=O)O; d2Nal = N[C@H](Cc1ccc2ccccc2c1)C(=O)O

How the values were obtained:
[1] = target: T1, Gonadotropin-releasing hormone receptor (Rattus norvegicus) (UniProt P30969); assay: Antiovulatory activity on proestrus was measured by administering as a solution in 50% propylene glycol / 0.9% saline in rat; type: functional
T1 sequence (whole entry): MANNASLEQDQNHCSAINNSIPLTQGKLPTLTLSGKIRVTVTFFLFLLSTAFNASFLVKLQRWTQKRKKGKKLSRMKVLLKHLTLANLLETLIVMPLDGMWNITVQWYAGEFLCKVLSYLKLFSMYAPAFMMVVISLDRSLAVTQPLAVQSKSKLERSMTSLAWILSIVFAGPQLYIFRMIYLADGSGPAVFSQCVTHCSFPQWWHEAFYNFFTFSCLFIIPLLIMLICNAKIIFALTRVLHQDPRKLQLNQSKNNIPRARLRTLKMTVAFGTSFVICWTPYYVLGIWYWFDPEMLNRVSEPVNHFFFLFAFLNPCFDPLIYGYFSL

[2] = target: T1, Gonadotropin-releasing hormone receptor (Rattus norvegicus); assay: Antiovulatory activity on diestrus II following administration as a solution in corn oil (24h earlier) in rat.; type: functional, organism-based
In short: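 Female rats with at least two normal 4-day cycles before the test cycle were selected. They received the analogue sc in corn oil at noon on diestrus II, 24 h before the proestrus dosing time. On the morning of expected estrus the oviducts were examined under a dissecting microscope, and freshly ovulated eggs were counted. ED50 was taken from percent ovulating versus log-dose, with 10 rats per dose group and usually three or more dose groups.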

[3] = target: T1, Gonadotropin-releasing hormone receptor (Rattus norvegicus); assay: Antiovulatory activity on proestrus following administration of solution in corn oil in rat.; type: functional, organism-based
In short: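 Rats with at least two normal 4-day cycles were used. They were injected sc with the analogue in corn oil at noon on proestrus, about 2 h before the preovulatory LH-RH surge. Oviducts were removed on the morning of expected estrus and checked microscopically for fresh eggs, which were counted. ED50 came from percent of females ovulating plotted against log-dose, with 10 animals per dose group.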

Row | SMILES | ED50 (ug injection-1) [1] | ED50 (ug injection-1) [2] | ED50 (ug injection-1) [3]
1 | CCNC(=NCCCC[C@@H](NC(=O)[C@H](Cc1ccc(O)cc1)NC(=O)[C@H](CO)NC(=O)[C@@H](Cc1c[nH]c2ccccc12)NC(=O)[C@@H](Cc1ccc(F)cc1)NC(=O)[C@@H](Cc1ccc2ccccc2c1)NC(C)=O)C(=O)N[C@@H](CC(C)C)C(=O)N[C@@H](CCCN=C(N)N)C(=O)N1CCC[C@H]1C(=O)NCC(N)=O)NCCCN(C)C | > 2 | – | –
2 | CCCCCCNC(=NCCCC[C@@H](NC(=O)[C@H](Cc1ccc(O)cc1)NC(=O)[C@H](CO)NC(=O)[C@@H](Cc1c[nH]c2ccccc12)NC(=O)[C@@H](Cc1ccc(F)cc1)NC(=O)[C@@H](CO)NC(C)=O)C(=O)N[C@@H](CC(C)C)C(=O)N[C@@H](CCCN=C(N)N)C(=O)N1CCC[C@H]1C(=O)NCC(N)=O)NCCCCCC | 16 | – | –
3 | CCCNC(=NCCCC[C@@H](NC(=O)[C@H](Cc1ccc(O)cc1)NC(=O)[C@H](CO)NC(=O)[C@@H](Cc1ccc2ccccc2c1)NC(=O)[C@@H](Cc1ccc(F)cc1)NC(=O)[C@@H](Cc1ccc2ccccc2c1)NC(C)=O)C(=O)N[C@@H](CC(C)C)C(=O)N[C@@H](CCCN=C(N)N)C(=O)N1CCC[C@H]1C(=O)NCC(N)=O)NCCC | 7.5 | – | –
4 | CCNC(=NCCCC[C@@H](NC(=O)[C@H](Cc1ccc(O)cc1)NC(=O)[C@H](CO)NC(=O)[C@@H](Cc1ccncc1)NC(=O)[C@@H](Cc1ccc(Cl)cc1)NC(=O)[C@@H](Cc1ccc2ccccc2c1)NC(C)=O)C(=O)N[C@@H](CC(C)C)C(=O)N[C@@H](CCCN=C(N)N)C(=O)N1CCC[C@H]1C(=O)N[C@H](C)C(N)=O)NCC | 1.7 | – | –
5 | CCNC(=NCCCC[C@H](NC(=O)[C@H](CO)NC(=O)[C@@H](Cc1c[nH]c2ccccc12)NC(=O)[C@@H](Cc1ccc(Cl)cc1)NC(=O)[C@@H](Cc1ccc2ccccc2c1)NC(C)=O)C(=O)N[C@H](Cc1ccc(O)cc1)C(=O)N[C@@H](CC(C)C)C(=O)N[C@@H](CCCN=C(N)N)C(=O)N1CCC[C@H]1C(=O)N[C@H](C)C(N)=O)NCC | 1.7 | – | –
6 | CC(=O)N[C@H](Cc1ccc(Cl)cc1)C(=O)N[C@H](Cc1ccc(Cl)cc1)C(=O)N[C@H](Cc1c[nH]c2ccccc12)C(=O)N[C@@H](CO)C(=O)N[C@@H](Cc1ccc(O)cc1)C(=O)N[C@H](CCCCN=C(NC(C)C)NC(C)C)C(=O)N[C@@H](CC(C)C)C(=O)N[C@@H](CCCN=C(N)N)C(=O)N1CCC[C@H]1C(=O)N[C@H](C)C(N)=O | 16 | > 16 | –
7 | CCNC(=NCCCC[C@@H](NC(=O)[C@H](Cc1ccc(O)cc1)NC(=O)[C@H](CO)NC(=O)[C@@H](Cc1c[nH]c2ccccc12)NC(=O)[C@@H](Cc1ccc(Cl)cc1)NC(=O)[C@@H](Cc1ccc2ccccc2c1)NC(C)=O)C(=O)N[C@@H](CC(C)C)C(=O)N[C@@H](CCCN=C(N)N)C(=O)N1CCC[C@H]1C(=O)NNC(N)=O)NCC | 0.55 | 9.5 | –
8 | CCNC(=NCCCC[C@@H](NC(=O)[C@H](Cc1ccc(O)cc1)NC(=O)[C@H](CO)NC(=O)[C@@H](Cc1c[nH]c2ccccc12)NC(=O)[C@@H](Cc1ccc(Cl)cc1)NC(=O)[C@@H](Cc1ccc2ccccc2c1)NC(C)=O)C(=O)N[C@@H](Cc1c[nH]c2ccccc12)C(=O)N[C@@H](CCCN=C(N)N)C(=O)N1CCC[C@H]1C(=O)N[C@H](C)C(N)=O)NCC | 1.2 | – | –
9 | CCNC(=NCCCC[C@H](NC(=O)[C@H](CO)NC(=O)[C@@H](Cc1c[nH]c2ccccc12)NC(=O)[C@@H](Cc1ccc(Cl)cc1)NC(=O)[C@@H](Cc1ccc2ccccc2c1)NC(C)=O)C(=O)N[C@H](Cc1ccc(O)cc1)C(=O)N[C@@H](Cc1c[nH]c2ccccc12)C(=O)N[C@@H](CCCN=C(N)N)C(=O)N1CCC[C@H]1C(=O)N[C@H](C)C(N)=O)NCC | 11.5 | – | –
10 | CCCCNC(=NCCCC[C@@H](NC(=O)[C@H](Cc1ccc(O)cc1)NC(=O)[C@H](CO)NC(=O)[C@@H](Cc1c[nH]c2ccccc12)NC(=O)[C@@H](Cc1ccc(Cl)cc1)NC(=O)[C@@H](Cc1ccc2ccccc2c1)NC(C)=O)C(=O)N[C@@H](CC(C)C)C(=O)N[C@@H](CCCN=C(N)N)C(=O)N1CCC[C@H]1C(=O)N[C@H](C)C(N)=O)NCCCC | 3.4 | > 16 | –
11 | CCNC(=NCCCC[C@@H](NC(=O)[C@H](Cc1ccc(O)cc1)NC(=O)[C@H](CO)NC(=O)[C@@H](Cc1c[nH]c2ccccc12)NC(=O)[C@@H](Cc1ccc(Cl)cc1)NC(=O)[C@@H](Cc1ccc2ccccc2c1)NC(C)=O)C(=O)N[C@@H](Cc1ccccc1)C(=O)N[C@@H](CCCN=C(N)N)C(=O)N1CCC[C@H]1C(=O)N[C@H](C)C(N)=O)NCC (Ac-[d2Nal][dPhe(4-Cl)][dW]SY[d(hArg(Et2))]FRP[dA]-NH2) | 0.75 | 8 | –
12 | CCNC(=NCCCC[C@@H](NC(=O)[C@H](Cc1ccc(O)cc1)NC(=O)[C@H](CO)NC(=O)[C@@H](Cc1ccc2ccccc2c1)NC(=O)[C@@H](Cc1ccc(Cl)cc1)NC(=O)[C@@H](Cc1c[nH]c2ccccc12)NC(C)=O)C(=O)N[C@@H](CC(C)C)C(=O)N[C@@H](CCCN=C(N)N)C(=O)N1CCC[C@H]1C(=O)N[C@H](C)C(N)=O)NCC | 5.5 | – | –
13 | CCNC(=O)[C@@H]1CCCN1C(=O)[C@H](CCCN=C(N)N)NC(=O)[C@H](CC(C)C)NC(=O)[C@@H](CCCCN=C(NCC)NCC)NC(=O)[C@H](Cc1ccc(O)cc1)NC(=O)[C@H](CO)NC(=O)[C@@H](Cc1c[nH]c2ccccc12)NC(=O)[C@@H](Cc1ccc(Cl)cc1)NC(=O)[C@@H](Cc1ccc2ccccc2c1)NC(C)=O | 2.4 | > 16 | –
14 | CCCCCCNC(=NCCCC[C@@H](NC(=O)[C@H](Cc1ccc(O)cc1)NC(=O)[C@H](CCCN)NC(=O)[C@@H](Cc1c[nH]c2ccccc12)NC(=O)[C@@H](Cc1ccc(Cl)cc1)NC(=O)[C@@H](Cc1ccc(Cl)cc1)NC(C)=O)C(=O)N[C@@H](CC(C)C)C(=O)N[C@@H](CCCN=C(N)N)C(=O)N1CCC[C@H]1C(=O)N[C@H](C)C(N)=O)NCCCCCC | > 16 | – | –
15 | CCNC(=NCCCC[C@@H](NC(=O)[C@H](Cc1ccc(O)cc1)NC(=O)[C@H](CO)NC(=O)[C@@H](Cc1ccc2ccccc2c1)NC(=O)[C@@H](Cc1ccc(Cl)cc1)NC(=O)[C@@H](Cc1ccc2ccccc2c1)NC(C)=O)C(=O)N[C@@H](CC(C)C)C(=O)N[C@@H](CCCN=C(N)N)C(=O)N1CCC[C@H]1C(=O)N[C@H](C)C(N)=O)NCC | – | – | 1.7
16 | CCNC(=NCCCC[C@@H](NC(=O)[C@H](Cc1ccc(O)cc1)NC(=O)[C@H](CO)NC(=O)[C@@H](Cc1c[nH]c2ccccc12)NC(=O)[C@@H](Cc1ccc(Cl)cc1)NC(=O)[C@@H](Cc1ccc2ccccc2c1)NC(C)=O)C(=O)N[C@@H](CC(C)C)C(=O)N[C@@H](CCCN=C(N)N)C(=O)N1CCC[C@H]1C(=O)N[C@H](C)C(N)=O)NCC (stereo in doubt; 25) | 0.5 | < 4 | –
17 | CCNC(=NCCCC[C@@H](NC(C)=O)C(=O)N[C@H](Cc1ccc(Cl)cc1)C(=O)N[C@H](Cc1c[nH]c2ccccc12)C(=O)N[C@@H](CO)C(=O)N[C@@H](Cc1ccc(O)cc1)C(=O)N[C@H](Cc1ccc2ccccc2c1)C(=O)N[C@@H](CC(C)C)C(=O)N[C@@H](CCCN=C(N)N)C(=O)N1CCC[C@H]1C(=O)N[C@H](C)C(N)=O)NCC | 8 | – | –
18 | CCNC(=NCCCC[C@@H](NC(=O)[C@H](Cc1ccc(O)cc1)NC(=O)[C@H](CO)NC(=O)[C@@H](Cc1cccnc1)NC(=O)[C@@H](Cc1ccc(Cl)cc1)NC(=O)[C@@H](Cc1ccc2ccccc2c1)NC(C)=O)C(=O)N[C@@H](CC(C)C)C(=O)N[C@@H](CCCN=C(N)N)C(=O)N1CCC[C@H]1C(=O)N[C@H](C)C(N)=O)NCC | 0.6 | > 4 | –
19 | CCNC(=NCCCC[C@H](NC(=O)[C@H](CO)NC(=O)[C@@H](Cc1c[nH]c2ccccc12)NC(=O)[C@@H](Cc1ccc(Cl)cc1)NC(=O)[C@@H](CCCCN=C(NCC)NCC)NC(C)=O)C(=O)N[C@H](Cc1ccc(O)cc1)C(=O)N[C@@H](Cc1c[nH]c2ccccc12)C(=O)N[C@@H](CCCN=C(N)N)C(=O)N1CCC[C@H]1C(=O)N[C@H](C)C(N)=O)NCC | > 16 | – | –
20 | CCNC(=NCCCC[C@@H](NC(=O)[C@H](Cc1ccc(O)cc1)NC(=O)[C@H](CO)NC(=O)[C@@H](Cc1c[nH]c2ccccc12)NC(=O)[C@@H](Cc1ccc(F)cc1)NC(=O)[C@@H](Cc1ccc2ccccc2c1)NC(C)=O)C(=O)N[C@@H](CC(C)C)C(=O)N[C@@H](CCCN=C(N)N)C(=O)N1CCC[C@H]1C(=O)N[C@H](C)C(N)=O)NCC | 0.4 | – | –
21 | CC/N=C(\NCCCC[C@@H](NC(=O)[C@H](Cc1ccc(O)cc1)NC(=O)[C@H](CO)NC(=O)[C@@H](Cc1c[nH]c2ccccc12)NC(=O)[C@@H](Cc1ccc(Cl)cc1)NC(=O)[C@@H](Cc1ccc(Cl)cc1)NC(C)=O)C(=O)N[C@@H](CC(C)C)C(=O)N[C@@H](CCCN=C(N)N)C(=O)N1CCC[C@H]1C(=O)NCC(N)=O)NCCCN(C)C | > 2 | – | –
22 | CCNC(=NCCCC[C@@H](NC(=O)[C@H](Cc1ccc(O)cc1)NC(=O)[C@H](CO)NC(=O)[C@@H](Cc1cccnc1)NC(=O)[C@@H](Cc1ccc(F)cc1)NC(=O)[C@@H](Cc1ccc2ccccc2c1)NC(C)=O)C(=O)N[C@@H](CC(C)C)C(=O)N[C@@H](CCCN=C(N)N)C(=O)N1CCC[C@H]1C(=O)N[C@H](C)C(N)=O)NCC | 0.7 | – | –
23 | CCNC(=NCCCC[C@H](NC(=O)[C@H](CO)NC(=O)[C@@H](Cc1c[nH]c2ccccc12)NC(=O)[C@@H](Cc1ccc(Cl)cc1)NC(=O)[C@@H](Cc1ccc2ccccc2c1)NC(C)=O)C(=O)N[C@H](Cc1ccc2ccccc2c1)C(=O)N[C@@H](CC(C)C)C(=O)N[C@@H](CCCN=C(N)N)C(=O)N1CCC[C@H]1C(=O)N[C@H](C)C(N)=O)NCC | 1.6 | – | –
